We go through one molecule from ChEMBL document CHEMBL4354879, “Bioisosteric Discovery of NPA101.3, a Second-Generation RET/VEGFR2 Inhibitor Optimized for Single-Agent Polypharmacology” (J Med Chem, 2020).

In series [1] the target is Proto-oncogene tyrosine-protein kinase receptor Ret (Homo sapiens, UniProt P07949). The experiment in a line: Binding affinity to recombinant phosphorylated RET kinase domain (705 to 1013 residues) (unknown origin) expressed in baculovirus infected Sf9 insect cells assessed as change in melting temperature at 40 uM measured over 240 mins by sypro orange dye based thermal shift assay.

In series [2] the target is T1, Macrophage colony-stimulating factor 1 receptor (Homo sapiens, UniProt P07333). The experiment in a line: Binding affinity to wild-type human partial length CSF1R (I564 to S939 residues) expressed in bacterial expression system at 100 nM by Kinomescan method relative to control.
In series [3] the target is Tyrosine-protein kinase FRK (Homo sapiens) (UniProt P42685). The experiment in a line: Binding affinity to wild-type human partial length FRK (A215 to F503 residues) expressed in bacterial expression system at 100 nM by Kinomescan method relative to control.
The target in series [4] is T1, Macrophage colony-stimulating factor 1 receptor. The experiment in a line: Inhibition of recombinant human His-tagged CSF1R cytoplasmic domain (538 to 910 residues) expressed in baculovirus expression system using peptide substrate preincubated for 60 mins followed by substrate addition by microfluidic assay.
The target of series [5] is Voltage-gated inwardly rectifying potassium channel KCNH2 (Homo sapiens, UniProt Q12809). In words: Inhibition of human ERG expressed in HEK293 cells by patch clamp assay. Background: In patch-clamp work, channel activity is measured electrically.
Series [6] has as its system Proto-oncogene tyrosine-protein kinase receptor Ret (Homo sapiens), P07949 [V804L]. In words: Inhibition of RET isoform 9 V804L mutant (unknown origin) expressed in rat Rat1 assessed as reduction in RET phosphorylation at Y1062 residue at 1 to 100 nM measured after 2 hrs by Western blot analysis. Type of series: cell-based. The method, boiled down: (§1)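 Serum-starved RAT1 (RET point mutants) or NIH3T3 (RET rearrangements) cells expressing short RET-9 isoform, treated 2 h; 50 μg total lysate immunoblotted with anti-phospho-Y1062 and anti-phospho-Y905 RET antibodies, normalized to total RET; ECL detection. Compound from 50 mM DMSO stock diluted in growth medium.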

Series [7] is filed under the species Homo sapiens. The experiment in a line: Inhibition of NCOA4/RET isoform 9 (unknown origin) expressed in mouse NIH/3T3 cells assessed as reduction in RET phosphorylation at Y905 residue at 1 to 100 nM measured after 2 hrs by Western blot analysis. Type of series: cell-based. The method, boiled down: as §1
For orientation: Immunoblotting shows a protein as a band on a membrane.

The species entered for series [8] is Homo sapiens. In words: Inhibition of CCDC6/RET isoform 9 (unknown origin) expressed in mouse NIH/3T3 cells assessed as reduction in RET phosphorylation at Y1062 residue at 1 to 100 nM measured after 2 hrs by Western blot analysis. Type of series: cell-based. The method in brief: as §1
In series [9] the target is Coiled-coil domain-containing protein 6/Tyrosine-protein kinase receptor RET (Homo sapiens) (UniProt P07949+Q16204). The experiment in a line: Inhibition of CCDC6/RET in human LC2/ad cells assessed as reduction in SHC phosphorylation at 0.3 to 30 nM measured after 2 hrs by Western blot analysis. It is filed as cell-based.
For series [10], the species on record is Homo sapiens. The experiment in a line: Effect on MAPK phosphorylation in RET deficient human PC9 cells at 1 to 100 nM measured after 2 hrs by western blot analysis.
Series [11] is filed under the species Homo sapiens. The experiment in a line: Effect on MAPK phosphorylation in RET deficient human Calu1 cells at 1 to 100 nM measured after 2 hrs by western blot analysis.
Series [12] concerns Proto-oncogene tyrosine-protein kinase receptor Ret (Homo sapiens), P07949 [C634R]. The experiment in a line: Inhibition of RET […] C634R mutant (unknown origin) expressed in mouse BAF3 cells assessed as reduction in RET phosphorylation at Y905 residue at 0.3 to 30 nM measured after 2 hrs by Western blot analysis. Type of series: cell-based. The method, boiled down:
(§2)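 Ba/F3 cells stably expressing long-isoform RET-51 mutants (electroporation), cultured in RPMI/10% FCS without IL-3; RET phosphorylation read by Western blot with anti-phospho-Y905 and anti-phospho-Y1062 antibodies, ECL detection.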

The test system of series [13] is Proto-oncogene tyrosine-protein kinase receptor Ret (Homo sapiens), P07949 [M918T]. In words: Inhibition of RET […] M918T mutant (unknown origin) expressed in mouse BAF3 cells assessed as reduction in RET phosphorylation at Y1062 residue at 0.3 to 30 nM measured after 2 hrs by Western blot analysis. It is filed as cell-based. The method, boiled down:
as §2

In series [14] the test system is BaF3. In words: Inhibition of NCOA4/RET […] (unknown origin) expressed in mouse BAF3 cells assessed as reduction in RET phosphorylation at Y1062 residue at 0.3 to 30 nM measured after 2 hrs by Western blot analysis. It is filed as cell-based. The note with it: Homo sapiens. The method, boiled down: as §2
The subject of series [15] is BCPAP. In words: Cytotoxicity against RET deficient human BCPAP cells supplemented with fresh medium containing compound for every 2 to 3 days measured during compound dosing. It is filed as functional, cell-based. The method, boiled down:
(§3)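 Human RET-negative lines were seeded in six-well plates at 10000 cells/well, in 5% FCS (Nthy-ori-3-1) or 10% FCS (BCPAP, 8505-C, CALU-1, A549, PC-9). Drug or vehicle was added the day after plating, with medium changed every 2–3 days. Cells were counted every 2–3 days. IC50 was fitted from the last day of the growth curves.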

For series [16], the system named is Calu-1. The experiment in a line: Cytotoxicity against RET deficient human Calu1 cells supplemented with fresh medium containing compound for every 2 to 3 days measured during compound dosing. Type of series: functional, cell-based. The method in brief: as §3
Series [17] concerns GTPase HRas (Homo sapiens), P01112 [G12V]. In words: Inhibition of HRAS G12V mutant (unknown origin) expressed in mouse NIH/3T3 cells assessed as reduction in cell proliferation up to 100 nM supplemented with fresh medium containing compound for every 2 to 3 days measured at 2 days interval during compound dosing. It is filed as cell-based. The method in brief:
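NIH3T3 transformants seeded 10000/well in 2% calf serum; next day drug or vehicle added, medium changed every 2–3 days; cells counted every 2 days; IC50 from curve fit of last-day counts.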

The test system is the same in series [18]. The experiment in a line: Inhibition of HRAS G12V mutant (unknown origin) expressed in mouse NIH/3T3 cells assessed as reduction in MAPK phosphorylation up to 100 nM measured after 2 hrs by Western blot analysis. It is filed as cell-based.
The test system of series [19] is Mus musculus. In words: In vivo inhibition of RET isoform 9 C634R mutant transfected in mouse NIH/3T3 cells implanted BALB/c nu/nu mouse assessed as reduction in RET phosphorylation at Y905 residue in tumor at 1 mg/kg, po administered once daily via gavage for 3 days measured 3 hrs post-last dose by Western blot analysis. Type of series: functional, organism-based.

Series [20] is described as follows: Toxicity in BALB/c nu/nu mouse assessed as change in glucose level at 10 mg/kg, po administered daily for 7 days. Type of series: organism-based. Conditions: in vivo, 168 h.
Series [21] can be described thus: Toxicity in BALB/c nu/nu mouse assessed as change in alanine transaminase level at 10 mg/kg, po administered daily for 7 days. It is filed as organism-based. The note with it: in vivo, 168 h. The method, boiled down: (§4)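 Mice dosed orally with 10 mg/kg/day for 7 days; standard blood markers of organ damage measured.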
A short description of series [22]: Toxicity in BALB/c nu/nu mouse assessed as change in globulin level at 10 mg/kg, po administered daily for 7 days. Type of series: organism-based. The note with it: in vivo, 168 h.
The nature of series [23]: Toxicity in BALB/c nu/nu mouse assessed as change in blood urea nitrogen level at 10 mg/kg, po administered daily for 7 days. Type of series: organism-based. The note with it: in vivo, 168 h. The method in brief: as §4
Series [24] deals with Mus musculus. The experiment in a line: In vivo inhibition of RET isoform 9 C634Y mutant transfected in mouse NIH/3T3 cells implanted BALB/c nu/nu mouse assessed as reduction in RET phosphorylation at Y1062 residue at 3 mg/kg, po administered once daily via gavage for 2 days measured 3 hrs post-last dose by Western blot analysis.

Structures are written as SMILES. pIC50: −log10 of the molar value. Activity calls are given as the source filed them. The calls are words filed in the database; no cut-off is given here.

Sequence of GTPase HRas (Homo sapiens), P01112 [G12V] (P01112 whole entry G12V): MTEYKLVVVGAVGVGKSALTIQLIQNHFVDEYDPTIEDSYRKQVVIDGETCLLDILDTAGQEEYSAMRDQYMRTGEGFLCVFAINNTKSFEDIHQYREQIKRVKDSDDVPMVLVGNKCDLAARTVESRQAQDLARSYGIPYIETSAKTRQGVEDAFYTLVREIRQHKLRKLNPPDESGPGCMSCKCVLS
T1 sequence (P07333 whole entry, the tested form may be a part): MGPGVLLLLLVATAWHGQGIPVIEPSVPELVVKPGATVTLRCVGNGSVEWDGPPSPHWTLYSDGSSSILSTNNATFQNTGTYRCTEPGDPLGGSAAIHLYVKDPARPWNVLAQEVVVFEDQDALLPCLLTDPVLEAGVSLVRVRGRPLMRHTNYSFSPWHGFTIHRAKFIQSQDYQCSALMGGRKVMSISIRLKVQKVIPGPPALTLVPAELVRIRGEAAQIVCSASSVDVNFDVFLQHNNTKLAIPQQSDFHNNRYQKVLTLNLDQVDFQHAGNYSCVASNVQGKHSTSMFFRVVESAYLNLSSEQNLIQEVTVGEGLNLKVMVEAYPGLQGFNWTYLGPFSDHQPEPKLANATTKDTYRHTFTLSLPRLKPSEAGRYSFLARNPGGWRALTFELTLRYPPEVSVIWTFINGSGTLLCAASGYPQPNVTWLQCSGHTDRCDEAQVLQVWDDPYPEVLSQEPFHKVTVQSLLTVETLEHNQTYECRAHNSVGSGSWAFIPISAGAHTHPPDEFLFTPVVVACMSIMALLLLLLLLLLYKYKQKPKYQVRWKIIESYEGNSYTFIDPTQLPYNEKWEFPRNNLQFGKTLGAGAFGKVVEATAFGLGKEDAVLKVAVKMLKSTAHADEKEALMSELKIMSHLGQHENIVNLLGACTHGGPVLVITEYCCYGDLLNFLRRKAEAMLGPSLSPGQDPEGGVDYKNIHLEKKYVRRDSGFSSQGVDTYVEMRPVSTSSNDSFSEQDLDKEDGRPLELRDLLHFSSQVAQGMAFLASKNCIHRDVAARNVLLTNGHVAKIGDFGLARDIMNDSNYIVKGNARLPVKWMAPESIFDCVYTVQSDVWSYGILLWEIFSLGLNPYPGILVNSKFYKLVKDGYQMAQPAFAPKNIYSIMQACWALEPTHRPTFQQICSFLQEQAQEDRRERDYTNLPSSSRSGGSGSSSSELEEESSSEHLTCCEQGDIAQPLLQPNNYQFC
Sequence of Proto-oncogene tyrosine-protein kinase receptor Ret (Homo sapiens), P07949 [C634R] (P07949 whole entry C634R, canonical isoform): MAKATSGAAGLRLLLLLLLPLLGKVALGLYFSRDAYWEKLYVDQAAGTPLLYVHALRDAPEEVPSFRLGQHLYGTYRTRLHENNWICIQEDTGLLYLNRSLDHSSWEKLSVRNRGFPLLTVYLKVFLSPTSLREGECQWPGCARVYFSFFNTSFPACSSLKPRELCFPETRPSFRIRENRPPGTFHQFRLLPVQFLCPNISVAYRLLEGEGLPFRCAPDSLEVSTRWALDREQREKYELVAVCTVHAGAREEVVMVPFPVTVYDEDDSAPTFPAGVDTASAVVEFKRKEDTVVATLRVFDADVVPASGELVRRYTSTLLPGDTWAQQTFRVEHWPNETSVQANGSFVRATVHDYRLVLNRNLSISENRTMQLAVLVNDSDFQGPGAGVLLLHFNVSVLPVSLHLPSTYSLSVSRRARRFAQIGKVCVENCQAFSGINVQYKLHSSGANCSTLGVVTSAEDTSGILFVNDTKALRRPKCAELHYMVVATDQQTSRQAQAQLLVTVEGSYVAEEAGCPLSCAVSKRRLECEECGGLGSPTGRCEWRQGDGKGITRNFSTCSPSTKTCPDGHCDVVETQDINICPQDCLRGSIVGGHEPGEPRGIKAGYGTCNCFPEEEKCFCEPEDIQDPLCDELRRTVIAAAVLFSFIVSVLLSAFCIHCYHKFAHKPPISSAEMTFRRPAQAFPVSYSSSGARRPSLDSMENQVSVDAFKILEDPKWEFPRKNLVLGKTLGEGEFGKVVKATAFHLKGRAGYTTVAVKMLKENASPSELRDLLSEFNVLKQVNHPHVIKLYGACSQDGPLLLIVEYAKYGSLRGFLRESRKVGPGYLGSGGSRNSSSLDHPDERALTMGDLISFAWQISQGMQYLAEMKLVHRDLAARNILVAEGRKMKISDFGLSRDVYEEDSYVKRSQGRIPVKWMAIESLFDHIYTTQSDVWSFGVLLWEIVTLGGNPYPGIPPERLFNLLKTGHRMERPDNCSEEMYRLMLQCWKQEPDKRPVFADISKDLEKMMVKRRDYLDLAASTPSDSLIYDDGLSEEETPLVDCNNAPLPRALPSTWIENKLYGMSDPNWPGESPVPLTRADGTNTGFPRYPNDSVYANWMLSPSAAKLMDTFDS
Sequence of Proto-oncogene tyrosine-protein kinase receptor Ret (Homo sapiens), P07949 [M918T] (P07949 whole entry M918T): as the sequence (P07949 whole entry C634R, canonical isoform) above, with R634C, M918T counted along it
Sequence of Tyrosine-protein kinase FRK (Homo sapiens) (P42685 whole entry, the tested form may be a part): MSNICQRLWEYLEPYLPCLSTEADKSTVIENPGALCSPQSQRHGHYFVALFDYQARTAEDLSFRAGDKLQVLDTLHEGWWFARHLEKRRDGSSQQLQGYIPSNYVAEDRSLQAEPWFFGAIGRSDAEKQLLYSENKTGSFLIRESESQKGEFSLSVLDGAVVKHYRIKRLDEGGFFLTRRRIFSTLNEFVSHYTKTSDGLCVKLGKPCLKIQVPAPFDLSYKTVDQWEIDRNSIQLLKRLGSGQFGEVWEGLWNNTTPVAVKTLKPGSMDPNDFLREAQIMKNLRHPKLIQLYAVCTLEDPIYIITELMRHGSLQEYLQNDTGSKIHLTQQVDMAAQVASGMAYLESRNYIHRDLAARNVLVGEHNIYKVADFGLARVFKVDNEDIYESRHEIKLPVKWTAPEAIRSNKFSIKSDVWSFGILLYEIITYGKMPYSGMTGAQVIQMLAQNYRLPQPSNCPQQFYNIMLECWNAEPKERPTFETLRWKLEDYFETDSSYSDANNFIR
Sequence of Coiled-coil domain-containing protein 6/Tyrosine-protein kinase receptor RET (Homo sapiens) (P07949 29-1114 limits assumed): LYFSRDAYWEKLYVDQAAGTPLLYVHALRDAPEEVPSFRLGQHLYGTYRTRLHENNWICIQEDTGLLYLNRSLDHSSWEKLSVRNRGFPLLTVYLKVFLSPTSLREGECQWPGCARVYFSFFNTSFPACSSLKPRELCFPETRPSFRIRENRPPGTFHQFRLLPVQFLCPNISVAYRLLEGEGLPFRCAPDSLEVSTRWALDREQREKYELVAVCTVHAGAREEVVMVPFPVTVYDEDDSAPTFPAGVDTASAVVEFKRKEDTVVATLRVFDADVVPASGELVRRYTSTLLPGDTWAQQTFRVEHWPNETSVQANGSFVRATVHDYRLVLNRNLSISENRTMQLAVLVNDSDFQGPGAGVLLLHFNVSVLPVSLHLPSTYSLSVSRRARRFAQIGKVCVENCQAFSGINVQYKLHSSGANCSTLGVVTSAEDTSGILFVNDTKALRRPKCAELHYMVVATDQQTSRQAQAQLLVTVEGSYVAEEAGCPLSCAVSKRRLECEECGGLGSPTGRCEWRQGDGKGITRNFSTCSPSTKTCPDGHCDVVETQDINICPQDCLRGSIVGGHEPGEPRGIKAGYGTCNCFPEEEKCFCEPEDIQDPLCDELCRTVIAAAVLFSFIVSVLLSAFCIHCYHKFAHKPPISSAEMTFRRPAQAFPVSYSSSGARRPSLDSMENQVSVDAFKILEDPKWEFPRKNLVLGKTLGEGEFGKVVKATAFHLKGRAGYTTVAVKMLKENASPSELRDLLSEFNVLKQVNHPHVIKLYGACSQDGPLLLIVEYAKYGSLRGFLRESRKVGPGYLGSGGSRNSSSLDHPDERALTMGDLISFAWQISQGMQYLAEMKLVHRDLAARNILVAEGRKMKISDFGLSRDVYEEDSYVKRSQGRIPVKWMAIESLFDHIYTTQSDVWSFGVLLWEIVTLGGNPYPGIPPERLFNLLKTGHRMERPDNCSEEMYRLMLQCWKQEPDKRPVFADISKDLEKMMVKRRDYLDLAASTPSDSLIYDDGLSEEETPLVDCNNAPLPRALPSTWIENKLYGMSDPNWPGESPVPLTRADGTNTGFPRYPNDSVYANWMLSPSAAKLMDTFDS
Sequence of Coiled-coil domain-containing protein 6/Tyrosine-protein kinase receptor RET (Homo sapiens) (Q16204 2-474 partner limits assumed): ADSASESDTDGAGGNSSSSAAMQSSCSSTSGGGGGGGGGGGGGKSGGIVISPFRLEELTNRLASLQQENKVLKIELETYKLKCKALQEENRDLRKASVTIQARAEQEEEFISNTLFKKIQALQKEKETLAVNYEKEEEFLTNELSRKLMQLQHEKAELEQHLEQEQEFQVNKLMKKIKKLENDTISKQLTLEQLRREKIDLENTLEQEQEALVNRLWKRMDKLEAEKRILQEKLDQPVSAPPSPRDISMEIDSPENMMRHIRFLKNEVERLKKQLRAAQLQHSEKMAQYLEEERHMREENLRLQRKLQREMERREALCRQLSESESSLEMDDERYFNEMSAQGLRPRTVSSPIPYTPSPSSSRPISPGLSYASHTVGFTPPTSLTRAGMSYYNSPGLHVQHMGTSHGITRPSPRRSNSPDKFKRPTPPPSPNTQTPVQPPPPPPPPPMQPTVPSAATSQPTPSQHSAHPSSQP
Sequence of Proto-oncogene tyrosine-protein kinase receptor Ret (P07949 whole entry, the tested form may be a part): as the sequence (P07949 whole entry C634R, canonical isoform) above, with R634C counted along it
Sequence of Proto-oncogene tyrosine-protein kinase receptor Ret (Homo sapiens), P07949 [V804L] (P07949 whole entry V804L, canonical isoform): as the sequence (P07949 whole entry C634R, canonical isoform) above, with R634C, V804L counted along it

A word on the ΔTm: it is the shift of the melting midpoint relative to a reference. For orientation: pIC50 means the IC50 on a negative log10 scale, so that one unit is a factor of ten. Regarding `CC(C)(C)c1cc(NC(=O)Cc2ccc(-n3cnc4cc(-c5ccc(S(C)(=O)=O)cc5)ccc43)cc2)no1`, in series [1], the ΔTm is 16 °C. For the same molecule, the Activity is > 90% in series [2]; > 90% in series [3]; “Non-Toxic” in series [20]; “Non-Toxic” in [21]; “Non-Toxic” in series [22]; “Non-Toxic” in series [23]. In addition, the pIC50 was 7.34 in series [4], 5.12 in series [5], < 7.00 in [15] and < 7.00 in series [16]. Moreover, the inhibition result in series [6], in series [7], in series [8], in series [9], in series [12] and in [13] was “Active” in each case. For the same molecule, the inhibition result in series [14], in series [19] and in series [24] was “Active” each time. The result in [10] and in series [11] was inactive. The inhibition result in series [17] and in series [18] was “inactive” in each case.
